The results in this text go back to ChEMBL document CHEMBL1130251, “Enzymatic properties of the unnatural beta-L-enantiomers of 2',3'-dideoxyadenosine and 2',3'-didehydro-2',3'-dideoxyadenosine” (J Med Chem, 1997).

Compound in series [1]: Nc1ncnc2c1ncn2[C@H]1C=C[C@@H](CO)O1
As to the kind of experiment: (§1) Inhibitory activity against bovine liver adenosine Kinase; NS, […]=nonsubstrate, noninhibitor/inhibitor. The note with it: Bos taurus. In a few lines: (§2)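 Adenosine kinase purified from bovine liver, 0.38–7.6 μg·mL⁻¹, at 37 °C. Medium: 100 mM Tris HCl pH 7.4, 100 mM KCl, 4.8 mg·mL⁻¹ BSA, 0.5 mM MgCl2, 1 mM ATP, test nucleoside. 5'-Phosphorylation monitored by C-18 HPLC (phosphate pH 6/acetonitrile gradient). Inhibition assessed against 50 μM adenosine.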

Compound in series [2]: Nc1ncnc2c1ncn2[C@H]1CC[C@@H](CO)O1
The description is as §1. The note with it: Bos taurus. In a few lines: as §2

B1: Adenosine kinase (Toxoplasma gondii), Q9TVW2 (protein)
chain: MAVDSSNSATGPMRVFAIGNPILDLVAEVPSSFLDEFFLKRGDATLATPEQMRIYSTLDQFNPTSLPGGSALNSVRVVQKLLRKPGSAGYMGAIGDDPRGQVLKELCDKEGLATRFMVAPGQSTGVCAVLINEKERTLCTHLGACGSFRLPEDWTTFASGALIFYATAYTLTATPKNALEVAGYAHGIPNAIFTLNLSAPFCVELYKDAMQSLLLHTNILFGNEEEFAHLAKVHNLVAAEKTALSTANKEHAVEVCTGALRLLTAGQNTGATKLVVMTRGHNPVIAAEQTADGTVVVHEVGVPVVAAEKIVDTNGAGDAFVGGFLYALSQGKTVKQCIMCGNACAQDVIQHVGFSLSFTSLPC
As for B1, the Km result in series [1] is “NS, NI/Ado”; in series [2] it was “NS, NI/Ado”.
